We go through 4 compounds from paper PMC4642656 (Journal of Ethnopharmacology, 2015).

What all share (format): cell-based
For assay [1], the system named is Plasmodium falciparum chloroquine-resistant (W2) strain. The experiment in a line: Antiplasmodial assay. The essentials:
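Asexual erythrocytic-stage P. falciparum W2 was kept in continuous in vitro culture. It was tested by modified semiautomated microdilution for inhibition of [G-3H]hypoxanthine incorporation. Cells were harvested onto glass-fibre filters and counted by liquid scintillation as cpm per well at each drug concentration, expressed as % of untreated controls. IC50 was taken from nonlinear regression of the dose-response curve.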

The test system of assay [2] is Plasmodium falciparum chloroquine-sensitive (D6) strain. The experiment in a line: Antiplasmodial assay. The note with it: for IC50: Plasmodium falciparum.
In assay [3] the test system is mouse breast cancer (4T1) cells. The experiment in a line: MTT cytotoxicity assay, 4T1 cells. On the technique in general: Tetrazolium assays rely on reduction of a dye to a coloured formazan, in cell work by metabolically active cells.
Assay [4] has as its system human larynx carcinoma (HEp2) cells. The experiment in a line: MTT cytotoxicity assay, HEp2 cells.
Where [5] appears, read: Mus musculus, 4T1, 48 h, read-out: IC50 4T1, 4T1 cells, MTT, 48 h.
Where [6] appears, read: read-out: IC50 4T1, 4T1 cells, MTT, 48 h.
Where [7] appears, read: Homo sapiens, HEp-2, 48 h, read-out: IC50 HEp2, HEp2 cells, MTT, 48 h.
Setting [8] is: read-out: IC50 HEp2, HEp2 cells, MTT, 48 h.

By IC50 is commonly meant the concentration that gives 50% inhibition.

Read-outs that look alike come from different tables or passages of the source.

As to `CC(=O)O[C@@H]1C[C@H]2C(C)(C)C(=O)C=C[C@]2(C)[C@H]2CC[C@]3(C)C(=CC[C@H]3c3ccoc3)[C@@]21C` [Azadirone (1), azadirone], the IC50 in assay [1] (W2, read-out: IC50 W2) is 29.6 ± 1 µM; in assay [2] (D6, read-out: IC50 D6), 23.4 ± 0.2 µM; in assay [3] (setting [5]), less than 20 µM; in assay [3] (setting [6]), 14.4 µM; in assay [4] (setting [7]), less than 20 µM; in assay [4] (setting [8]), 12.8 µM.
Take `C[C@H](C[C@@H](O)[C@@H]1OC1(C)C)[C@@H]1CC[C@]2(C)C3=CC[C@H]4C(C)(C)C(=O)CC[C@]4(C)[C@H]3CC[C@@]12C` [Niloticin (8), niloticin]: the IC50 in assay [1] (W2, read-out: IC50 W2) is 77 ± 5.7 µM; in assay [2] (D6, read-out: IC50 D6), 48.2 ± 2.3 µM; in assay [3] (setting [5]), less than 20 µM; in assay [3] (setting [6]), 14.5 ± 0.5 µM; in assay [4] (setting [8]), 6.9 ± 0.6 µM; in assay [4] (read-out: IC50 HEp2, HEp2 cells, MTT, 48 h, listed as niloticin (8)), less than 20 µM.
For `CC(=O)O[C@H]1C[C@@H]2[C@@]3(C)CCC(=O)C(C)(C)[C@@H]3C[C@@H](O)[C@@]2(C)C2=CC[C@@H](c3ccoc3)[C@@]21C` [Mzikonone (3), mzikonone], the IC50 is 40.5 ± 3.7 µM in assay [1] (W2, read-out: IC50 W2); 36.6 ± 0.8 µM in assay [2] (D6, read-out: IC50 D6); 38.8 ± 0.4 µM in assay [3] (setting [5]); 59.3 ± 1 µM in assay [4] (setting [7]).
In the case of `CCN(CC)CCCC(C)Nc1ccnc2cc(Cl)ccc12` (stereo not shown) [Chloroquine, reference compound], the concentration for half-maximal inhibition (IC50) was 0.108 µM in assay [1] (W2, read-out: IC50 W2 (chloroquine)) and 0.0077 µM in assay [2] (D6, read-out: IC50 D6 (chloroquine)). Besides, the “SI: selectivity index [IC50 vero/IC50 (D6)]” value in assay [2] (Table 1) turned out to be 5701.
